Experimental data taken from ChEMBL document CHEMBL1125744, “Preparation, characterization, and anticancer activity of a series of cis-PtCl2 complexes linked to anthraquinone intercalators” (1991).

Legend:
Format in all cases: functional
[1] = tested on: P388; assay: In vitro inhibition of P388 murine leukemia cell (R/ADR) growth; conditions: Mus musculus; for EC50: read-out: ED50 (the source's name)
How it was run: (§1)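 P388 murine leukemia cells (S/ADR) or multidrug-resistant P388/ADR subline (R/ADR), kept exponential in suspension in RPMI 1640 + 10% heat-inactivated FCS, 10 μM 2-mercaptoethanol, penicillin/streptomycin; seeded 10⁵ cells/mL, exposed to graded concentrations for 4 days. Density counted daily by Coulter counter; growth rate from linear regression of log density vs time, expressed as % of control; ED50 read from dose-effect curves.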

[2] = tested on: P388; assay: In vitro inhibition of P388 murine leukemia cell (S/ADR) growth; conditions: Mus musculus; for EC50: read-out: ED50 (the source's name); how it was run: as §1
[3] = species on record: Mus musculus; assay: Lethal dose against DBA/2 mice was determined.
[4] = T/C ratio with the optimal dose mg/Kg in parenthesis.
[5] = T/C ratio of the compound

Molecule	ED50 [1] [µM]	ED50 [2] [µM]	EC50 [1] [µM]	EC50 [2] [µM]	also measured
cis-Bis[[3-(anthraquinon-1-ylamino)dodecyl]amide]diiodoplatinum	> 60	60	–	–	–
O=C1c2ccccc2C(=O)c2c(NCCCNCCNCCO)cccc21	–	–	> 10	20	–
cis-Bis[[3-(anthraquinon-1-ylamino)propyl]amide]diiodoplatinum	> 60	40	–	–	–
cis-Bis[[3-(anthraquinon-1-ylamino)butyl]amide]dichloroplatinum	> 60	8	–	–	–
NCCCCCCNc1cccc2c1C(=O)c1ccccc1C2=O	–	–	45	45	LD50 [3]: 133 mg/kg
[[2-[[2-(Anthraquinon-1-ylamino)ethyl]amino]ethyl]-amine-N,N']diiodoplatinum	12	4.5	–	–	–
[[2-[[3-(Anthraquinon-1-ylamino)propyl]amino]ethyl]-amine-N,N']dichloroplatinum	> 60	0.45	–	–	LD50 [3]: > 28 mg/kg; T/C [4]: 130
cis-Bis[[3-(anthraquinon-1-yloxy)propyl]amide]diiodoplatinum	> 10	> 10	–	–	–
NCCNCCOCCOc1cccc2c1C(=O)c1ccccc1C2=O	–	–	> 60	0.2	–
NCCNCCCOc1cccc2c1C(=O)c1ccccc1C2=O	–	–	60	6	–
cis-Bis[[3-(anthraquinon-1-ylamino)dodecyl]amide]dichloroplatinum	> 60	60	–	–	–
[[2-[[6-(Anthraquinon-1-ylamino)hexyl]amino]ethyl]-amine-N,N']dichloroplatinum	> 60	45	–	–	–
[[2-[[2-(Anthraquinon-1-ylamino)ethyl]amino]ethyl]-amine-N,N']dichloroplatinum	> 60	0.2	–	–	LD50 [3]: > 28 mg/kg; T/C [4]: 126
cis-Bis[[3-(anthraquinon-1-ylamino)hexyl]amide]diiodoplatinum	> 60	> 60	–	–	–
cis-Bis[[3-(anthraquinon-1-yloxy)propyl]amide]dichloroplatinum	> 10	> 10	–	–	–
cis-Bis[[3-(anthraquinon-1-ylamino)hexyl]amide]dichloroplatinum	> 60	> 60	–	–	–
NCCNCCCCCCNc1cccc2c1C(=O)c1ccccc1C2=O	–	–	8	4.5	LD50 [3]: 200 mg/kg
[[2-[[3-(Anthraquinon-1-yloxy)propyl]amino]ethyl]-amine-N,N']dichloroplatinum	12	0.45	–	–	LD50 [3]: > 28 mg/kg; T/C [4]: 120
NCCCCCCCCCCCCNc1cccc2c1C(=O)c1ccccc1C2=O	–	–	20	60	–
NCCCOc1cccc2c1C(=O)c1ccccc1C2=O	–	–	> 10	10	–
NCCCCNc1cccc2c1C(=O)c1ccccc1C2=O	–	–	50	40	LD50 [3]: 200 mg/kg
NCCCNc1cccc2c1C(=O)c1ccccc1C2=O	–	–	45	20	–
CISPLATIN	1.4	0.19	–	–	LD50 [3]: 6.6 mg/kg; T/C [5]: 134
Pt(en)Cl2	20	6	–	–	–
NCCNCCNc1cccc2c1C(=O)c1ccccc1C2=O	–	–	8	4.5	–
cis-Bis[[3-(anthraquinon-1-ylamino)butyl]amide]diiodoplatinum	> 60	40	–	–	–
[[2-[[3-(Anthraquinon-1-ylamino)propyl]amino]ethyl](2-hydroxyethyl)-amine-N,N']dichloroplatinum	> 60	> 30	–	–	–
NCCNCCCNc1cccc2c1C(=O)c1ccccc1C2=O	–	–	8	4.5	–
